Measured values from different studies.
Compare with care: the assays were run in different laboratories. Converted amounts (≈) assume the structure as drawn.

| Structure (SMILES) | tested on | test | system | setting | measurement | value |
| --- | --- | --- | --- | --- | --- | --- |
| c1ccc2[nH]c(-c3ccncc3)nc2c1 | Staphylococcus aureus | microbial growth, broth dilution | ATCC43300 MRSA | drug-resistant strain | MIC | 256 µg/mL (≈ 1310 µM) |
| COC(=O)c1cc(-c2cccc(NC(=S)Nc3ccc(F)c(Cl)c3)c2)on1 | Escherichia coli | microbial growth, broth dilution | ATCC25922 | – | MIC | > 64 µg/mL |
| O=C(O)c1cn(C2CC2)c2cc(N3CCNCC3)c(F)cc2c1=O | Staphylococcus aureus | microbial killing | – | – | MBC | 19 µM (≈ 6.3 µg/mL) |
| Cn1cnc2nc(NCc3ccc(Cl)c(Cl)c3)[nH]c(=O)c21 | Lactobacillus acidophilus | microbial growth, agar dilution | – | 48 h | MIC | 8 µg/mL (≈ 24.7 µM) |
| O=C(O)c1cn(C2CC2)c2cc(N3CCNCC3)c(F)cc2c1=O | Micrococcus luteus | microbial growth | ATCC10240 | 5 µg/mL, 20 h | inhibition zone | 0 mm |
| COC(=O)c1cc(-c2cccc(NC(=O)Nc3ccc(C)cc3)c2)on1 | Escherichia coli | microbial growth, broth dilution | ATCC25922 | – | MIC | > 64 µg/mL |
| Cc1ccc2nc(-c3cc(Br)ccc3O)[nH]c2c1 | Staphylococcus aureus | microbial growth, broth dilution | ATCC43300 MRSA | drug-resistant strain | MIC | 128 µg/mL (≈ 422 µM) |
| COC(=O)c1cc(-c2cccc(NC(=O)Nc3ccc(OC)cc3)c2)on1 | Escherichia coli | microbial growth, broth dilution | ATCC25922 | – | MIC | > 64 µg/mL |
| Cc1ccc2[nH]c3c(c2c1)CCCC3NCCc1ccc(Br)cc1 (stereo not drawn) | Micrococcus luteus | microbial growth, broth dilution | DSM1790 | – | MIC | 2 µg/mL (≈ 5.22 µM) |
| COc1ccc(-c2nc3ccccc3[nH]2)cc1O | Staphylococcus aureus | microbial growth, broth dilution | ATCC43300 MRSA | drug-resistant strain | MIC | 256 µg/mL (≈ 1070 µM) |
| COc1ccc2c(C(=O)C(=O)NCCc3c[nH]c4ccccc34)cn(Cc3ccc(Cl)cc3)c2c1 | C4-2 | cell growth or viability, MTT | – | – | IC50 | > 100 µM |
| CSc1ncnc2c1ncn2[C@@H]1O[C@H](CO)[C@@H](O)[C@H]1O | Severe acute respiratory syndrome coronavirus | plaque formation, inhibitor | Vero C1008 | – | IC50 | > 300 µM |
| O=C(NCCc1c[nH]c2ccccc12)C(=O)c1cn(Cc2ccc(F)cc2)c2ccccc12 | C4-2 | cell growth or viability, MTT | – | – | IC50 | > 100 µM |
| COc1cccc(-c2nc3ccccc3n2Cc2ccccc2)c1 | Staphylococcus aureus | microbial growth, broth dilution | ATCC43300 MRSA | drug-resistant strain | MIC | 256 µg/mL (≈ 814 µM) |
| COC(=O)c1cc(-c2cccc(NC(=S)Nc3ccccc3)c2)on1 | Escherichia coli | microbial growth, broth dilution | ATCC25922 | – | MIC | > 64 µg/mL |
| OCC(CO)CCn1cnc2c(Cl)ncnc21 | Severe acute respiratory syndrome coronavirus | plaque formation, inhibitor | Vero C1008 | – | IC50 | > 300 µM |
| Cc1ccc2nc(-c3ccc([N+](=O)[O-])cc3)n(Cc3ccccc3)c2c1 | Staphylococcus aureus | microbial growth, broth dilution | ATCC43300 MRSA | drug-resistant strain | MIC | 16 µg/mL (≈ 46.6 µM) |
| CCCCCCNC(=S)Nc1cccc(-c2cc(C(=O)OC)no2)c1 | Escherichia coli | microbial growth, broth dilution | ATCC25922 | – | MIC | > 64 µg/mL |
